{"data": "Experimental data collected from several papers", "Penicillin-binding protein 2X": "Penicillin-binding protein 2X (Streptococcus pneumoniae R6, UniProt P59676)", "PTGS2": "Prostaglandin G/H synthase 2 (PTGS2, Homo sapiens, UniProt P35354)"}
{"SMILES": "Fc1c(F)c(F)c(OCCn2c(CNCC34CC5CC(CC(C5)C3)C4)nc3ccccc32)c(F)c1F", "target": "Penicillin-binding protein 2X", "test": "binding, MST", "measurement": "Kd", "result": "70 µM"}
{"SMILES": "COc1ccc2cc3[n+](cc2c1OC)CCc1cc2c(cc1-3)OCO2", "target": "Zinc finger protein GLI1 (GLI1, Homo sapiens, UniProt P08151)", "test": "binding, SPR", "measurement": "Kd", "result": "~0.652 µM"}
{"SMILES": "C=CCOc1ccc(C(=O)/C=C/c2ccc(OC)cc2)c(OS(=O)(=O)c2ccc(F)cc2)c1I", "target": "PTGS2", "test": "enzyme activity, inhibitor", "measurement": "IC50", "result": "28.9 µM"}
{"SMILES": "COc1cc2c(cc1OC)CN(CCc1ccc(NC(=O)c3cccc4c(=O)c5cccc(OC)c5[nH]c34)cc1)CC2", "target": "Alpha-1D adrenergic receptor (ADRA1D, Homo sapiens, UniProt P25100)", "test": "cell-free assay", "measurement": "Ki", "result": "0.144 µM"}
{"SMILES": "CC(C)(C)CNCc1nc2ccccc2n1CCOc1ccccc1", "target": "Penicillin-binding protein 2X", "test": "binding, MST", "measurement": "Kd", "result": "115 µM"}
{"SMILES": "C=CCOc1ccc(C(=O)/C=C/c2cccc(F)c2)c(OS(=O)(=O)c2ccc(F)cc2)c1I", "target": "PTGS2", "test": "enzyme activity, inhibitor", "measurement": "IC50", "result": "18.6 µM"}
{"SMILES": "CN1CC[C@@]2(C)c3cc(OC(=O)Nc4ccccc4)ccc3N(C)[C@@H]12", "target": "Retinal dehydrogenase 2 (ALDH1A2, Homo sapiens, UniProt O94788)", "test": "enzyme activity, inhibitor, fluorescence", "setting": "15 min, pH 7.5", "measurement": "IC50", "result": "< 10 µM"}
{"SMILES": "CCCCC/C=C\\C/C=C\\C/C=C\\C/C=C\\CCCC(=O)OC(CO)CO", "target": "Fatty acid-binding protein 5-ANS (Mus musculus, UniProt Q05816)", "test": "ligand displacement, fluorescence", "measurement": "Ki", "result": "1 µM"}
{"SMILES": "Cn1c(=O)n(CCCCN2CCC3(CC2)OCc2ccccc23)c2ccccc21", "target": "Sigma non-opioid intracellular receptor 1 (SIGMAR1, Cavia porcellus, UniProt Q60492)", "test": "ligand displacement, radioligand", "setting": "cell membranes", "measurement": "Ki", "result": "0.0141 µM"}
